These entries were drawn from the full list.
KCNQ1 act: human KCNQ1 channel potentiation or activation. B-score at 10 µM. CHO-K1 KCNQ1, thallium flux FluxOR fluorescence; hits give high values. AID 2648. actives 0.35% (n = 310,000);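 active means fluorescence ratio B-score, a plate-corrected score, at least three library SD, with initial intensity B-score within 5 SD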
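Material: CHO-K1 cells stably expressing KCNQ1. Medium: assay buffer for compound exposure, DMSO matched across wells. Reagent: K+/Tl+ depolarizing stimulus. Compound dosing: single-concentration screen. Times: 37 °C overnight plating, 90-min dark dye load, 20-min compound pretreatment. Technique: FluxOR Tl+ flux fluorescence.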
KCNK9 inh: inhibitors of human KCNK9 two-pore domain potassium channel; Q9NPC2; HEK293 KCNK9, FluxOR thallium flux fluorescence; hits give low values; B-score at 10 µM; actives 1.2% (n = 310,000);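 active means ratio B-score over 3 SD below the library mean, with starting fluorescence within 5 SD of its mean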;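 further: negative B-score means less thallium flux so channel inhibition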
hERG rescue: hERG (human) protection from proarrhythmic block. actives 0.51% (n = 310,000). Q12809. CHO-hERG, FluxOR thallium flux, dofetilide IC70 present. AID 1511. activation (rescue from dofetilide block), less the hit threshold, % at 10 µM;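 active means activation above the mean of controls blocked by dofetilide plus 5 SD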;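 further: thallium influx through hERG after potassium depolarization seen as dye fluorescence rise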
KCC2 mod: modulates chloride dependent transport by human KCC2 | KCC2 cells, thallium flux FluoZin-2 fluorescence | AID 1456 | B-score of Tl+ flux slope (higher = more flux/activation; lower = inhibition) at 10 µM | Q9H2X9 | actives 2.2% (n = 190,000);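 active means thallium flux slope and its plate-corrected score both differing from the plate sample mean at a set confidence after two filtering rounds, in either direction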;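 further: slope of fluorescence scaled to starting intensity during 10 to 20 s after thallium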
KCNQ1 block: inhibitors of human KCNQ1 potassium channel | B-score at 10 µM | P51787 | actives 1.3% (n = 310,000) | CHO-K1 KCNQ1, FluxOR thallium flux fluorescence; hits give high values;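 active means compounds whose thallium flux B-score, printed positive for inhibition, exceeds three library SD while starting fluorescence stays within three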;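 further: channel opened by potassium depolarization with thallium stimulus after 20 min compound exposure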
KCNK3 inh: human KCNK3 channel inhibition, primary screen; O14649; CHO-KCNK3 thallium flux, FluxOR fluorescence; hits give low values; B-score at 10 µM; actives 0.84% (n = 340,000); AID 602410;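 active means B-score under library mean minus 4 SD, starting fluorescence ratio at most library mean plus 5 SD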;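 further: more negative B-score means stronger inhibition of thallium flux through KCNK3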
KCNK9 inh conf: human KCNK9 inhibitor confirmation | HEK293 KCNK9 cells, FluxOR thallium flux fluorescence | shares compounds with KCNK9 inh | AID 492992 | actives 43% (n = 4,900) | inhibition, % at 10 µM;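 active means thallium signal inhibited by more than 5 SD of the compound-free buffer control wells, on both duplicate plates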;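 further: 0% = assay buffer control wells without compound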
Kir2-1 spec: mouse Kir2.1 off-target activity of KCNK9 modulators | Kir2.1 cells, FluxOR thallium flux fluorescence | actives 4% (n = 4,900) | inhibition, % at 10 µM | shares compounds with KCNK9 inh;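 active means thallium signal drop more than 5 SD beyond the mean of the no-compound control wells, seen in both duplicate plates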;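 further: signal is fluorescence rise after thallium addition divided by baseline fluorescence; plate controls were assay buffer only for no effect and full block by chlorpromazine control for full effect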
Target sequence (P35561 whole entry, looked up): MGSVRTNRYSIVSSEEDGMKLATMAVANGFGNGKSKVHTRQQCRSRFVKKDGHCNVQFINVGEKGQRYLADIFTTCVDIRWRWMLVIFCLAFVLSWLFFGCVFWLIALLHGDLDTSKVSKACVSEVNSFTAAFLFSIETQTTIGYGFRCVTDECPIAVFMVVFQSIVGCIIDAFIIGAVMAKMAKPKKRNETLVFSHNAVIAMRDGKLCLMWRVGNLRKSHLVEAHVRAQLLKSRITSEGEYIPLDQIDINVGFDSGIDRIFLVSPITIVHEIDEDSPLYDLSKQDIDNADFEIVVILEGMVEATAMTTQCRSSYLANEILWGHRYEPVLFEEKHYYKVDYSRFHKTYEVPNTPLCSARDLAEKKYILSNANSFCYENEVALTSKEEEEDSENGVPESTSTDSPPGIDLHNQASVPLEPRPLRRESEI
HEK293 Tl ctr: second counter-screen for KCNK9 modulators: effect in non-induced cells; shares compounds with KCNK9 inh; non-induced KCNK9-HEK293, FluxOR thallium flux; inhibition, % at 10 µM; actives 40% (n = 4,900);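 active means thallium signal drop beyond 5 SD of the untreated control mean, on both duplicate plates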;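 further: plate controls were buffer only IC0 wells for no effect and SID17386958 at its maximal inhibitory level for full effect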
* marks the source's active call; other numbers are inactive results.

For O=C(/C=C/c1ccc(OCCCF)cc1)NCc1cccc(Cl)c1 the results were KCNQ1 act inactive, KCNK9 inh inactive, hERG rescue -2, KCNQ1 block inactive and KCNK3 inh inactive.
Screening COc1ccc(C(=O)COC(=O)c2cc(=O)c3ccccc3o2)cc1 returned KCNK3 inh inactive.
For Cc1cc(NC(=O)Cc2ccccc2[N+](=O)[O-])no1 the results were KCNQ1 act inactive, KCNK9 inh inactive, hERG rescue -3, KCNQ1 block inactive and KCNK3 inh inactive.
`O=C(Nc1nnc(N2CCCCCC2)s1)c1cc(-c2ccc(Br)cc2)on1` gave KCNQ1 act inactive, KCNK9 inh inactive, hERG rescue -7, KCC2 mod 0.14, KCNQ1 block inactive and KCNK3 inh inactive.
`COc1ccc2nc(Nc3nc(CSc4ccc(C)cc4)cc(=O)[nH]3)nc(C)c2c1` gave KCNQ1 act inactive, KCNK9 inh inactive, hERG rescue -6, KCC2 mod -1.3, KCNQ1 block inactive, KCNK3 inh inactive, KCNK9 inh conf inactive, Kir2-1 spec inactive and HEK293 Tl ctr inactive.
`COc1ccc(CNC(=S)Nc2ccccc2)cc1Cl` gave KCNQ1 act inactive, KCNK9 inh inactive, hERG rescue -6, KCNQ1 block inactive and KCNK3 inh inactive.
Cc1nc2c(ccc3nc(NC(=O)C(c4ccccc4)c4ccccc4)sc32)s1 was read as KCNQ1 act inactive, KCNK9 inh -9.8*, hERG rescue -23, KCC2 mod -0.01, KCNQ1 block inactive, KCNK3 inh inactive, KCNK9 inh conf inactive, Kir2-1 spec inactive and HEK293 Tl ctr inactive.
`FC(F)(F)c1ccccc1NC(=S)Nn1cnnc1` gave KCNQ1 act inactive, KCNK9 inh inactive, hERG rescue -13, KCNQ1 block inactive and KCNK3 inh inactive.
Screening C=CCn1c(SCC(=O)NCC2CCCO2)nc2sc(CC)cc2c1=O (stereo not drawn) returned KCNK3 inh inactive.
For CCOC(=O)c1c(NC(=O)CN2CCN(C(=O)c3ccco3)CC2)sc(C)c1C the results were KCNQ1 act inactive, KCNK9 inh inactive, hERG rescue -2, KCNQ1 block inactive and KCNK3 inh inactive.
`O=C(O)c1ccc(/C=N/n2cc(-c3ccccc3)[nH]c2=S)cc1` gave KCNQ1 act inactive, KCNK9 inh inactive, hERG rescue -9, KCC2 mod 1.1, KCNQ1 block inactive and KCNK3 inh inactive.
For CCC1Oc2ccc(C)cc2N(CC(=O)NCC2CCCO2)C1=O (stereo not drawn) the results were KCNQ1 act inactive, KCNK9 inh inactive, hERG rescue -5, KCNQ1 block inactive and KCNK3 inh inactive.
For Cc1n[nH]c(C)c1CCCOc1ccccc1 the results were KCNQ1 act inactive, KCNK9 inh inactive, hERG rescue 0, KCNQ1 block inactive and KCNK3 inh inactive.
Screening Cc1ccc(SCCN2CCN(Cc3ccccc3)CC2)cc1 returned KCNQ1 act inactive, KCNK9 inh inactive, hERG rescue -8, KCNQ1 block inactive, KCNK3 inh inactive, KCNK9 inh conf inactive, Kir2-1 spec inactive and HEK293 Tl ctr inactive.
For COc1ccc(OCc2cc(C(=O)NC(C)Cn3cncn3)no2)c(Cl)c1 (stereo not drawn) the results were KCNQ1 act inactive, KCNK9 inh inactive, hERG rescue -7, KCNQ1 block inactive and KCNK3 inh inactive.
CCN(c1ccccc1)c1ncnc2c1cnn2-c1ccccc1 was read as KCNQ1 act inactive, KCNK9 inh inactive, hERG rescue -23, KCNQ1 block inactive, KCNK3 inh inactive, KCNK9 inh conf inactive, Kir2-1 spec inactive and HEK293 Tl ctr inactive.
Screening COc1cc(OC)c(OC)cc1CNCc1ccco1 returned KCNQ1 act inactive, KCNK9 inh inactive, hERG rescue -3, KCNQ1 block inactive and KCNK3 inh inactive.
`Cc1c(Cl)cccc1NC(=O)Nc1cc(C(C)(C)C)on1` gave KCNQ1 act inactive, KCNK9 inh inactive, hERG rescue -6, KCNQ1 block inactive and KCNK3 inh inactive.
Screening COc1ccc(CNC(=O)c2cccc(-c3ccc(C)c4ccccc34)n2)cc1 returned KCNQ1 act inactive, KCNK9 inh inactive, hERG rescue -11, KCC2 mod 0.76, KCNQ1 block inactive, KCNK3 inh inactive, KCNK9 inh conf inactive, Kir2-1 spec inactive and HEK293 Tl ctr inactive.
COC(=O)[C@]1(Cc2ccccc2)N[C@H](c2ccc(SC3CCCCC3)c(OC)c2)[C@@H]2C(=O)N(C)C(=O)[C@@H]21 was read as KCNK3 inh inactive.
Screening O=[N+]([O-])c1cccc(-c2nc(-c3cccs3)c(-c3cccs3)[nH]2)c1 returned KCNQ1 act inactive, KCNK9 inh inactive, hERG rescue 1, KCC2 mod -0.96, KCNQ1 block inactive and KCNK3 inh inactive.
Screening CCC1CCCCN1C(=O)CSc1nc2ccsc2c(=O)n1Cc1ccccc1 (stereo not drawn) returned KCNQ1 act inactive, KCNK9 inh inactive, hERG rescue -23, KCC2 mod -1.3, KCNQ1 block inactive, KCNK3 inh inactive, KCNK9 inh conf inactive, Kir2-1 spec inactive and HEK293 Tl ctr inactive.
`COCCn1c(SCC(=O)Nc2cccc(S(N)(=O)=O)c2)nc2cc(Cl)ccc2c1=O` gave KCNQ1 act inactive, KCNK9 inh inactive, hERG rescue -6, KCC2 mod 1.3, KCNQ1 block inactive and KCNK3 inh inactive.

Assay outcomes as filed in PubChem BioAssay.
